B1: NELF-E aptamer (parent)
chain: CCCAACGACUGCCGAGCGAGAUUACGCUUGAGCGCCCCACUGAGGAUGCCCACGGGCGAUUGGGGCACGG

Variants of: B1
Assay: HiTS-RAP
Details: with NELF-E (Drosophila)
Procedure, shortened: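 Aptamer DNA templates bearing a T7 promoter and a ter site were sequenced on an Illumina GAIIx flowcell. T7 RNA polymerase then transcribed them in situ, and GST-Tus halted transcription over 30 minutes at 37°C. After a 30-minute room-temperature equilibration with NELF-E-mOrange at 0.064 to 1000 nM in HEPES binding buffer, clusters were imaged, using only the first binding curve. Intensities normalised to sequencing intensity were averaged per sequence and fitted with weighted Hill fits to give Kd, retaining only fits whose variance stayed under 1,000,000.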

Variant | Kd [nM]
CCCAACGACGGCCGAGCGAGAUUACGCUUGAGCGCCCCACUGAGGAGGCCCACGGGCGAUUGGGGCACGG [U10G U47G] | 6.24
CCCAACGACGGCCGAGCGAGAUUACGCUUGAGCGCCCCACUGAGGAAGCCCACGGGCGAUUGGGGCACGG [U10G U47A] | 10.8
CCCAACGACGGCCGAGCGAGAGUACGCUUGAGCGCCCCACUGAGGAUGCCCACGGGCGAUUGGGGCACGG [U10G U22G] | 4.87
CCCAACGACGGCCGAGCGAGACUACGCUUGAGCGCCCCACUGAGGAUGCCCACGGGCGAUUGGGGCACGG [U10G U22C] | 4.95
CCCAACGACUACCGAGCGAGAUUACGCCUGAGCGCCCCACUGAGGAUGCCCACGGGCGAUUGGGGCACGG [G11A U28C] | 9.79
CCCAACGACUAGCGAGCGAGAUUACGCUUGAGCGCCCCACUGAGGAUGCCCACGGGCGAUUGGGGCACGG [G11A C12G] | 7.18
CCCAACGACUACCGAGCGAGAUUACGCUUGAGCGCCCCACUGAGGAUGCCCACGGGCGAUUGGGGCACGG [G11A] | 5.29
CCCAACGACUACCGAGCGAGAGUACGCUUGAGCGCCCCACUGAGGAUGCCCACGGGCGAUUGGGGCACGG [G11A U22G] | 6.03
CCCAACGACUACCGAGCGAGAUUGCGCUUGAGCGCCCCACUGAGGAUGCCCACGGGCGAUUGGGGCACGG [G11A A24G] | 5.78
CCCAACGACUACCUAGCGAGAUUACGCUUGAGCGCCCCACUGAGGAUGCCCACGGGCGAUUGGGGCACGG [G11A G14U] | 6.48
CCCAACGACUACCAAGCGAGAUUACGCUUGAGCGCCCCACUGAGGAUGCCCACGGGCGAUUGGGGCACGG [G11A G14A] | 6.34
CCCAACGACUACUGAGCGAGAUUACGCUUGAGCGCCCCACUGAGGAUGCCCACGGGCGAUUGGGGCACGG [G11A C13U] | 5.33
CCCAACGACUACGGAGCGAGAUUACGCUUGAGCGCCCCACUGAGGAUGCCCACGGGCGAUUGGGGCACGG [G11A C13G] | 6.15
CCCAACGACUACCGAGGGAGAUUACGCUUGAGCGCCCCACUGAGGAUGCCCACGGGCGAUUGGGGCACGG [G11A C17G] | 6.96
CCCAACGACUACCGAGCGAGAUUACGCUUGAGCGCCCCACUGAGGAUGCCCACGGGCGAUUGGGGCUCGG [G11A A67U] | 6.87
CCCAACGACUACCGAGCGGGAUUACGCUUGAGCGCCCCACUGAGGAUGCCCACGGGCGAUUGGGGCACGG [G11A A19G] | 6.92
CCCAACGACUACCGAGCGAGAUUACGCUUGGGCGCCCCACUGAGGAUGCCCACGGGCGAUUGGGGCACGG [G11A A31G] | 10.9
CCCAACGACUACCGAGCGAGAUGACGCUUGAGCGCCCCACUGAGGAUGCCCACGGGCGAUUGGGGCACGG [G11A U23G] | 5.54
CCCAACGACGGCCGAGCGAGAUUACGCUCGAGCGCCCCACUGAGGAUGCCCACGGGCGAUUGGGGCACGG [U10G U29C] | 4.67
CCCAACGACGGCCGAGCGAGAUUACGCUGGAGCGCCCCACUGAGGAUGCCCACGGGCGAUUGGGGCACGG [U10G U29G] | 5.05

Variant | Kd [nM]
CCCAACGACGGCCGAGCGAGAUUACGCUAGAGCGCCCCACUGAGGAUGCCCACGGGCGAUUGGGGCACGG [U10G U29A] | 4.58
CCCAACGACGGCCGAGCGAGAUUACGCUUGAGCGCCCCACGGAGGAUGCCCACGGGCGAUUGGGGCACGG [U10G U41G] | 5.17
CCCAACGACGGCCGAGCGAGAUUACGCUUGAGCGCCCCACCGAGGAUGCCCACGGGCGAUUGGGGCACGG [U10G U41C] | 76.2
CCCAACGACGGCCGAGCGAGAUUACGCUUGAGCGCCCCACAGAGGAUGCCCACGGGCGAUUGGGGCACGG [U10G U41A] | 82.6
CCCAACGACGGCCGAGCGAGAUUACGCUUGAGCGCCCCACUGAGGAUGCCCACGGGCGAUAGGGGCACGG [U10G U61A] | 29.9
CCCAACGACGGCCGAGCGAGAUUACGCUUGAGCGCCCCACUGAGGAUGCCCACGGGCGAUGGGGGCACGG [U10G U61G] | 8.63
CCCAACGACGGCCGAGCGAGAUUACGCUUGAGCGCCCCACUGAGGAUGCCCACGGGCGACUGGGGCACGG [U10G U60C] | 8.47
CCCAACGACGGCCGAGCGAGAUUACGCUUGAGCGCCCCACUGAGGAUGCCCACGGGCGAAUGGGGCACGG [U10G U60A] | 8.76
CCCAACGACGGCCGAGCGAGAUUACGCUUGAGCGCCCCACUGAGGAUGCCCACGGGCGAGUGGGGCACGG [U10G U60G] | 6.36
CCCAACGACUACCGAGCGAGAUUACGCUUGAGCGCCCCUCUGAGGAUGCCCACGGGCGAUUGGGGCACGG [G11A A39U] | 24.2
CCCAACGACUACCGAGCGAUAUUACGCUUGAGCGCCCCACUGAGGAUGCCCACGGGCGAUUGGGGCACGG [G11A G20U] | 8.59
CCCAACGACUACCGAUCGAGAUUACGCUUGAGCGCCCCACUGAGGAUGCCCACGGGCGAUUGGGGCACGG [G11A G16U] | 6.64
CCCAACGACUACCGAGCAAGAUUACGCUUGAGCGCCCCACUGAGGAUGCCCACGGGCGAUUGGGGCACGG [G11A G18A] | 7.8
CCCAACGACGGCCGAGCGAGAUUACGCGUGAGCGCCCCACUGAGGAUGCCCACGGGCGAUUGGGGCACGG [U10G U28G] | 6.52
CCCAACGACGGCCGAGCGAGAUUACGCAUGAGCGCCCCACUGAGGAUGCCCACGGGCGAUUGGGGCACGG [U10G U28A] | 4.53
CCCAACGACGGCCGAGCGAGAUUACGCCUGAGCGCCCCACUGAGGAUGCCCACGGGCGAUUGGGGCACGG [U10G U28C] | 8.85
CCCAACGACGGCCGAGCGAGAUGACGCUUGAGCGCCCCACUGAGGAUGCCCACGGGCGAUUGGGGCACGG [U10G U23G] | 5.1
CCCAACGACGGCCGAGCGAGAUCACGCUUGAGCGCCCCACUGAGGAUGCCCACGGGCGAUUGGGGCACGG [U10G U23C] | 4.23
CCCAACGACGGCCGAGCGAGAUAACGCUUGAGCGCCCCACUGAGGAUGCCCACGGGCGAUUGGGGCACGG [U10G U23A] | 5.14

Reference: the RNAGym collection of RNA variant scans (doi:10.1038/nmeth.2970)
